Compound activity as filed in PubChem BioAssay.
TRPC4 potent: TRPC4 (mouse) allosteric potentiation; 310,000 tested, 0.42% active; Q9QUQ5; AID 2227; HEK293 TRPC4beta/mu-opioid, DAMGO EC20, Fluo-4 Ca2+ flux; active compounds read high; B-score at 10 µM;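 active = B-score of calcium response area above 5 SD of library B-scores, with initial fluorescence ratio within 5 SD of library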;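 also: B-score of integrated fluorescence ratio over time as area under calcium response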
Target sequence (Q9QUQ5 whole entry, looked up): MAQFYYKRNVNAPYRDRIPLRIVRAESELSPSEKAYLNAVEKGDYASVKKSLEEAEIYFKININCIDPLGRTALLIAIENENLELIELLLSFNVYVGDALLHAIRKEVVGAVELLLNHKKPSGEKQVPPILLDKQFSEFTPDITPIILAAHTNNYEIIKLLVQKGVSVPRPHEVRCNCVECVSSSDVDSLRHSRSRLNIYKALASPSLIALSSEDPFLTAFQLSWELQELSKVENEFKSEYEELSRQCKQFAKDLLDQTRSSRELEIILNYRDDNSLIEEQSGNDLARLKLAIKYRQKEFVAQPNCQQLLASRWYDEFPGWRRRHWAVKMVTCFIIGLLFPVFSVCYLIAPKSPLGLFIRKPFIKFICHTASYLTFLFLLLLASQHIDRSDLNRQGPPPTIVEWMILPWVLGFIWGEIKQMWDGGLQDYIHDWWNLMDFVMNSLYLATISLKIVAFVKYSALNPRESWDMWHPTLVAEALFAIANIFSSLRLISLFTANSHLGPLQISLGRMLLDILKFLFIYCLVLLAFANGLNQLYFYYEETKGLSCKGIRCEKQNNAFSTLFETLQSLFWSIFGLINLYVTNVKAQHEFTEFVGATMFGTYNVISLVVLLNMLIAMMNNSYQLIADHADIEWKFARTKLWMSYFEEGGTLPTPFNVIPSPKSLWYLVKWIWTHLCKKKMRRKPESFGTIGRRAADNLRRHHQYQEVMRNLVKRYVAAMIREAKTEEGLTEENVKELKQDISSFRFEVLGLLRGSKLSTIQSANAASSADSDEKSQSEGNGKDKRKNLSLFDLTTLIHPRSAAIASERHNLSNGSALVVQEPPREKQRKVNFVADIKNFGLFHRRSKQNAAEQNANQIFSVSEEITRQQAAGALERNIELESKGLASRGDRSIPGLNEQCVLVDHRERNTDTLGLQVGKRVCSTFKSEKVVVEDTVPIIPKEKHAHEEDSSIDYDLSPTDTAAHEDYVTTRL
TRPC4 act: opens the mouse TRPC4 cation channel; HEK293 TRPC4beta/mu-opioid, Fluo4 calcium fluorescence; active compounds read high; B-score at 10 µM; 310,000 tested, 0.49% active; AID 2237;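 active = B-score above 5 SD of library B-scores, and initial fluorescence ratio not above library mean plus 5 SD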;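 also: positive B-score marks a calcium rise read as TRPC4 activation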
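Assay system: HEK293 cells stably co-expressing mouse TRPC4beta and mu-opioid receptor / Timing: Fluo4 dye loading 45 min at room temperature, 110 s recording / Signal: Fluo4 calcium-sensitive dye fluorescence, kinetic, 1 Hz baseline / Read-out: integrated baseline-normalised fluorescence ratio, converted to per-well B score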
TRPC6 inh: inhibitors of mouse TRPC6 channel; Q61143; AID 2553; 310,000 tested, 1.1% active; HEK293-TRPC6, membrane potential dye, ACh-evoked depolarization; active compounds read low; B-score at 10 µM;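 active = B-score under library mean minus 3 SD, initial fluorescence not abnormally high, positive integrated signal ratio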;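 also: B-score derived from integrated fluorescence ratio over the kinetic read; more negative B-score means stronger inhibition of depolarization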
TRPC4 block: blocks the mouse TRPC4 cation channel; Q9QUQ5; HEK293 TRPC4beta/mu-opioid, DAMGO-evoked Fluo4 calcium flux; active compounds read low; B-score at 10 µM; 300,000 tested, 0.39% active;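 active = B-score over 3 SD under the library average, no early fluorescence shift, positive overall ratio signal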
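Material: HEK293 cells with stable TRPC4beta plus mu-opioid receptor expression; probe or stimulus: DAMGO in two steps, submaximal then maximal; technique: Fluo4 calcium fluorescence by kinetic imaging, 5 s 1 Hz baseline; measure: integrated fluorescence ratio relative to baseline, converted to per-well B score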
TRPC6 activator: mouse TRPC6 channel activation; Q61143; 310,000 tested, 0.13% active; B-score at 10 µM; HEK293-TRPC6 membrane potential dye fluorescence; active compounds read high; AID 2550;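 active = B-score of the integrated fluorescence ratio above library mean plus 3 SD, and starting fluorescence ratio within library mean plus 5 SD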;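 also: higher score means more depolarization so channel activation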
TRPC4 sel inh 2: second selectivity test of TRPC6 inhibitors: effect on mouse TRPC4; shares compounds with TRPC6 inh; HEK293 TRPC4/MOR, membrane potential dye fluorescence; channel activated by saturating DAMGO dose; inhibition, % at 10 µM; 920 tested, 42% active;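 active = compounds whose fluorescence signal differed from control wells by over 3 SD, either direction, in both duplicate plates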
TRPC4 spec: selectivity of TRPC6 inhibitors: effect on mouse TRPC4; shares compounds with TRPC6 inh; HEK293 TRPC4/mu-opioid, membrane potential fluorescence; activity change, negative = inhibition, % at 10 µM; 920 tested, 61% active;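 active = rise or fall in signal beyond 3 SD of buffer-only wells in both replicate plates, either sign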;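 also: integrated kinetic ratio of fluorescence range over baseline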
HEK293 MPD ctr 2-1: parental HEK293 nonspecific activity of TRPC6 inhibitors, second screen; shares compounds with TRPC6 inh; parental HEK293 membrane potential dye fluorescence; maximal acetylcholine challenge after compound addition; signal change vs control, % at 10 µM; 920 tested, 31% active; AID 2779;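 active = membrane potential signal moving either way by over 3 SD of the maximum-effect control, in both duplicate plates, meaning non-specific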
HEK293 MPD ctr-1: counter-screen for TRPC6 inhibitors: effect in parental HEK293 cells; 920 tested, 60% active; shares compounds with TRPC6 inh; membrane potential signal change, % at 10 µM; parental HEK293 membrane potential dye fluorescence;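 active = membrane potential signal shifting up or down by more than 3 SD of buffer-only wells, on both duplicate plates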
HEK293 MPD ctr-2: counter-screen for TRPC6 modulators: effect in parental HEK293 cells | membrane potential dye fluorescence | shares compounds with TRPC6 inh | 2,400 tested, 51% active | membrane potential signal change, % at 10 µM | AID 488924;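 active = membrane potential signal moves up or down beyond 5 SD from buffer-only wells, on both duplicate plates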
HEK293 MPD ctr 2-2: second counter-screen for TRPC6 modulators: effect in parental HEK293 cells | shares compounds with TRPC6 inh | membrane potential dye fluorescence; after compound, maximal acetylcholine stimulation | 2,400 tested, 14% active | inhibition, % at 10 µM;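 active = membrane potential signal drops by more than 5 SD from the mean control signal, in both duplicate plates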;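 also: plate controls were acetylcholine ECmax control wells for no effect and buffer only wells for full effect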
TRPC4 ctr mod: selectivity of TRPC6 modulators against mouse TRPC4 | percent change from control (negative = decrease, positive = increase), % at 10 µM | 2,400 tested, 69% active | shares compounds with TRPC6 inh | HEK293 TRPC4/mu-opioid, membrane potential fluorescence | AID 488927;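 active = membrane potential signal moved up or down beyond 5 SD of buffer control wells, in both duplicate plates, actives on both sides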;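 also: plate controls were assay buffer wells for no effect and DAMGO maximal-effect wells for full effect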
TRPC4 ctr inh 2: second selectivity test of TRPC6 modulators against mouse TRPC4; shares compounds with TRPC6 inh; HEK293 TRPC4/mu-opioid, membrane potential dye fluorescence; stimulated with maximal-effect DAMGO; inhibition, % at 10 µM; 2,400 tested, 55% active;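 active = drop in membrane potential signal beyond 5 SD of the control wells in both duplicate plates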;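 also: TRPC4 counter screen for TRPC6 hits run under conditions tuned for TRPC6 not TRPC4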
TRPC6 inh conf: mouse TRPC6 inhibitor confirmation; shares compounds with TRPC6 inh; HEK293-TRPC6, membrane potential dye, ACh-evoked depolarization; inhibition, % at 10 µM; 3,300 tested, 43% active; AID 488960;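 active = fluorescence ratio falls more than 5 SD below the full-stimulation control mean, in both duplicate runs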;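 also: integrated fluorescence ratio of peak minus minimum over baseline after agonist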
TRPC6 act conf: mouse TRPC6 activator confirmation; 2,800 tested, 11% active; shares compounds with TRPC6 inh; activation, % at 10 µM; HEK293-TRPC6 membrane potential dye fluorescence, FDSS;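 active = ratio signal rise beyond 5 SD above unstimulated control wells' mean, seen in both duplicate runs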;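 also: plate controls were buffer EC0 wells for no effect and acetylcholine ECmax response for full effect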
* = called active by the depositor; i = inactive; x = not tested or not shown. Rows were chosen to be rich in hits. Some 2.3% of all compounds tested hit in one or more screens of this group.

SMILES | TRPC4 potent | TRPC4 act | TRPC6 inh | TRPC4 block | TRPC6 activator | HEK293 MPD ctr-2 | HEK293 MPD ctr 2-2 | TRPC4 ctr mod | TRPC4 ctr inh 2 | TRPC6 inh conf | TRPC6 act conf | others
COC(=O)/C(C#N)=C/c1c[nH]c2ccccc12 | i | i | i | i | i | x | x | x | x | x | x
COC(=O)c1cccc2c1-c1ccccc1/C2=N\NC(N)=O | i | i | i | i | i | x | x | x | x | x | x
O=C(O)CCC(=O)N1CCN(Cc2ccc3c(c2)OCO3)CC1 | i | i | -6.8* | i | i | x | x | x | x | i | i | TRPC4 sel inh 2=i;TRPC4 spec=i;HEK293 MPD ctr 2-1=i;HEK293 MPD ctr-1=i
CC(C)CNS(=O)(=O)c1cc2c3c(c1)CCC(=O)N3CCC2 | i | i | i | i | i | x | x | x | x | x | x
C=CCOc1cccc(C2C(C(=O)c3ccco3)=C(O)C(=O)N2Cc2ccco2)c1 (stereo unspecified) | i | i | i | i | i | x | x | x | x | x | x
CCOC(=O)CNc1nc(C(C)(C)C)nc2c1nnn2Cc1ccccc1 | i | i | i | i | i | x | x | x | x | x | x
COc1ccc(/C=C2\C(=N)N3N=C(CC(=O)N4CCCCC4)SC3=NC2=O)cc1 | i | i | i | i | 12* | 136%* | i | 22%* | i | i | 76%*
COc1cc(CN2CCN(S(=O)(=O)c3ccccc3)CC2)cc(OC)c1OC | i | i | i | i | i | x | x | x | x | x | x
COc1ccc(-c2[nH]n(-c3ccc([N+](=O)[O-])cc3)c(=O)c2C=NCCN2CCNCC2)cc1 | i | i | -6.5* | i | i | -227%* | i | -42%* | 50%* | 50%* | i
O=C(NC(c1ccccc1)c1ccccc1)C1CCCN(S(=O)(=O)c2cnc[nH]2)C1 (stereo unspecified) | i | i | i | i | i | x | x | x | x | x | x
O=C(NNC(=O)c1ccccc1O)c1ccc(Cl)c(S(=O)(=O)N2CCCCC2)c1 | i | i | i | i | i | x | x | x | x | x | x
CC1CN(C2=Nc3cccc4cccc2c34)CC(C)O1 (stereo unspecified) | i | i | -7.3* | i | i | -152%* | i | -72%* | 46%* | 58%* | i
CCOc1ccc(-n2c(-c3ccccc3)c[n+]3c2CCC3)cc1 | i | i | -6.3* | i | i | -58%* | 62%* | -13%* | 30%* | 45%* | i
O=C(CN1CCCCC1)Nc1ccc(N2CCCCCC2)cc1 | i | i | -6.6* | i | i | i | i | i | 36%* | 54%* | i
CCC(C)NC(=O)c1ccc(C2SCC(=O)N2Cc2ccccc2)cc1 (stereo unspecified) | i | i | -7.6* | i | i | x | x | x | x | i | i | TRPC4 sel inh 2=i;TRPC4 spec=i;HEK293 MPD ctr 2-1=i;HEK293 MPD ctr-1=i
CCOC(=O)c1cnc2ccc(OCC)cc2c1NCCN1CCOCC1 | i | i | -5.2* | i | i | i | i | i | 41%* | i | i
CN(C)/C=N/c1sc2c(c1C#N)CCCC2 | i | i | i | i | i | x | x | x | x | x | x
Nc1ccc(N=Nc2ccccc2O)c(N)c1 | i | i | -6.5* | i | i | -174%* | i | 28%* | 98%* | i | i
O=C(c1ccc(F)cc1)N1CCN(c2cc(N3CCCCC3)c(F)cc2[N+](=O)[O-])CC1 | i | i | -10* | x | i | x | x | x | x | i | i | TRPC4 sel inh 2=i;TRPC4 spec=i;HEK293 MPD ctr 2-1=i;HEK293 MPD ctr-1=i
O=C(Oc1ccccc1Cl)c1ccc2c(=O)n3c(nc2c1)CCC3 | i | i | -5.4* | i | i | i | i | i | i | i | i
CCN(CC(=O)Nc1c(F)cccc1F)C(=O)C1CC1C (stereo unspecified) | i | i | i | i | i | x | x | x | x | x | x
CC(NC(=O)/C(C#N)=C/c1ccc(C(=O)O)cc1)c1ccccc1 (stereo unspecified) | i | i | i | i | i | x | x | x | x | x | x
CCCCCNc1nc(NCCCO)c(C#N)c2c1CN(C)CC2 | i | i | -5.6* | i | i | -100%* | i | -27%* | i | i | i
N=c1c2c3c(sc2ncn1Nc1ccccc1)CCC3 | i | i | -5.3* | i | i | i | i | -8.5%* | 52%* | 51%* | i
CCc1ccc(NC(=O)c2cnccn2)cc1 | i | i | i | i | i | x | x | x | x | x | x
C=CCc1cccc(/C=N/NC(=O)CCC(=O)Nc2ccc(C)cc2)c1O | i | i | i | i | i | x | x | x | x | x | x
O=C1C=CC(=O)N1c1ccc(Sc2ccc([N+](=O)[O-])cc2)cc1 | i | i | i | i | i | x | x | x | x | x | x
COc1cc(CCC(=O)OCC(=O)N(CCC#N)c2ccccc2)cc(OC)c1OC | i | i | -5.4* | i | i | i | i | i | i | i | i
O=C(CCn1nc(-c2ccccc2)c2ccccc2c1=O)NN1CCOCC1 | i | i | i | i | i | x | x | x | x | x | x
O=C(NCc1nc(-c2ccc(C(F)(F)F)cc2)no1)Nc1ccc(OC(F)(F)F)cc1 | i | i | i | i | i | x | x | x | x | x | x
